# According to ChEMBL document CHEMBL1140207, “A small molecule inhibitor, 1,2,4,5-benzenetetraamine tetrahydrochloride, targeting the y397 site of focal adhesion kinase decreases tumor growth” (J Med Chem, 2008):
# The source made the active and inactive calls. The rule behind the calls is not given here.
# How the values were obtained:
# [1] = system: C8161; assay: Cytotoxicity against human C8161 cells assessed as decrease in cell viability at 100 uM after 24 hrs by MTT assay; assay type: functional, cell-based
# Summary of the method: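 Cells from breast cancer and melanoma lines were exposed to compound for 24 h and viability was read by MTT assay. A reference FAK inhibitor served as the control.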
# [2] = system: BT-474; assay: Induction of apoptosis in human BT474 cells assessed as cleavage of 89 kDa PARP at 1 uM after 24 hrs by Western blotting; assay type: functional, cell-based
# Summary of the method: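 BT474 cells treated at various doses; lysates immunoblotted with PARP antibody, scoring cleaved 89 kDa fragment.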
# [3] = system: BT-474; assay: Induction of apoptosis in human BT474 cells at 10 uM after 24 hrs by […] staining; assay type: functional
# Summary of the method: (§1)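 BT474 cells treated 24 h at various doses; apoptotic nuclei scored by Hoechst staining; means ± SD of four independent experiments versus untreated cells.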
# [4] = system: BT-474; assay: Effect on human BT474 cell survival assessed as cell detachment at 10 uM after 24 hrs by hemocytometer; assay type: functional
# Summary of the method: (§2)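 BT474 cells treated at a range of doses; detached cells counted on a hemacytometer; means ± standard errors of three independent experiments, versus untreated cells.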
# [5] = system: BT-474; assay: Induction of apoptosis in human BT474 cells at 20 uM after 24 hrs by […] staining; assay type: functional; summary of the method: as §1
# [6] = system: BT-474; assay: Effect on human BT474 cell survival assessed as cell detachment at 50 uM after 24 hrs by hemocytometer; assay type: functional; summary of the method: as §2
# [7] = target: Focal adhesion kinase 1 (Homo sapiens) (UniProt Q05397); assay: Inhibition of FAK-Y397 phosphorylation in human BT474 cells at 100 uM by Western blotting; assay type: cell-based; details: BT-474, TDE = time-dependent effect
# Summary of the method: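 BT474 cells given 100 μM for 1–24 h; Y397-FAK and total FAK normalized to β-actin by densitometry, expressed relative to untreated; three independent experiments, mean ± SE.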
# [8] = target: Focal adhesion kinase 1 (Homo sapiens) (UniProt Q05397); assay: Inhibition of total FAK phosphorylation in human BT474 cells at 100 uM by Western blotting; assay type: cell-based; details: BT-474, TDE = time-dependent effect
# Summary of the method: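 BT474 lysates immunoprecipitated with FAK antibody, blotted with phosphotyrosine antibody, then stripped and reprobed for FAK.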
# [9] = system: BT-474; assay: Induction of apoptosis in human BT474 cells assessed as presence of apoptotic nuclei at 20 uM after 24 hrs by […] staining; assay type: functional, cell-based; summary of the method: as §1
# [10] = system: BT-474; assay: Inhibition of human BT474 cells adhesion on collagen coated plates at 100 uM after 3 hrs by crystal violet staining
# Chain of Focal adhesion kinase 1 (Homo sapiens) (Q05397 2-1052 limits assumed): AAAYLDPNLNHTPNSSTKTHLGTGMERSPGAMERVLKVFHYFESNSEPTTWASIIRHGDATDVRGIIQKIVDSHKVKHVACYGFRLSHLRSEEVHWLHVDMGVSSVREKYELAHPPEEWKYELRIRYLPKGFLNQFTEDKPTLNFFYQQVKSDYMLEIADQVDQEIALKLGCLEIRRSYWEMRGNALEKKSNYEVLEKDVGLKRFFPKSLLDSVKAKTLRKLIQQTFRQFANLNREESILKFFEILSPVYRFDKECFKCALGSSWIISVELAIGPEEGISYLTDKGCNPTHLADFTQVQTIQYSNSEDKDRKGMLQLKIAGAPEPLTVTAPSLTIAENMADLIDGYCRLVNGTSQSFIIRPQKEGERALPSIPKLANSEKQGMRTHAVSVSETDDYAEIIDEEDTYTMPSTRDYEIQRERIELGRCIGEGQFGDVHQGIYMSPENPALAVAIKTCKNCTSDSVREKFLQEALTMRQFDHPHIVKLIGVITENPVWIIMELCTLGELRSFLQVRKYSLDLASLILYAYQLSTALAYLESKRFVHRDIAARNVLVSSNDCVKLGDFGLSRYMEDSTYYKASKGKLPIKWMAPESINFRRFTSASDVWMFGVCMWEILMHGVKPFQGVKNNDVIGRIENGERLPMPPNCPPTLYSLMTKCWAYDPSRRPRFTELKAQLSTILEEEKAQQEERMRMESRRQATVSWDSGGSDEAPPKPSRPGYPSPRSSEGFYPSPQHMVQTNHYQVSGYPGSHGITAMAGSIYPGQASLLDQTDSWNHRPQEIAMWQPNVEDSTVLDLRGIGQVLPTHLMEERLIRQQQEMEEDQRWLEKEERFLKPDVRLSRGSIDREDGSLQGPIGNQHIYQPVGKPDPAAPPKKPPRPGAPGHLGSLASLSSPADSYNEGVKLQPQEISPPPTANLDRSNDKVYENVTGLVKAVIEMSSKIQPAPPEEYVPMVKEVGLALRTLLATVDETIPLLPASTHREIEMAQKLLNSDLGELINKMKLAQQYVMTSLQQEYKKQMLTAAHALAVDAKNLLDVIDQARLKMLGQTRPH
Activity [7],Activity [8],SMILES,Activity [1],Activity [2],Activity [3],Activity [4],Activity [5],Activity [6],Activity [9],Activity [10]
,,O=S1(=O)N2CN3CCN(C2)CN1C3,Active,,,,,,,
tde,tde,CNC(=O)c1ccccc1Nc1nc(Nc2ccc(N3CCOCC3)cc2OC)ncc1Cl,,Active,35%,30%,69%,>80%,Active,Active
